Experimental findings from ChEMBL document CHEMBL1141410, “Eremophilane-type sesquiterpene derivatives from the roots of Ligularia lapathifolia” (J Nat Prod, 2007) are described below.

As a reminder, the IC50 is the concentration at which inhibition is half-maximal.

Common to all, as to type: cell-based
The nature of assay [1]: Cytotoxicity against human MGC803 cells after 48 hrs by MTT colorimetric assay. The settings on record: MGC-803, 48 h. The method in brief:
(§1)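 Cells maintained in RPMI-1640 with 10% heat-inactivated FBS, penicillin and streptomycin at 37 °C, 5% CO2; exponentially growing cells seeded at 1 × 10^5 cells/mL, treated after 24 h at 0.1–100 or 0.15–150 mg/L, six replicate wells per point. After 48 h, MTT added for 4 h at 37 °C, then 10% SDS–0.01 M HCl overnight; A570 read, cytotoxicity % versus untreated cells.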
A general note: Tetrazolium dyes change colour on reduction, which living cells bring about.

Assay [2] deals with HepG2. The experiment in a line: Cytotoxicity against human HEPG2 cells after 48 hrs by MTT colorimetric assay. The settings on record: HepG2, 48 h. The method in brief: as §1
Assay [3] has as its system CCRF S-180. The experiment in a line: Cytotoxicity against mouse S180 cells after 48 hrs by MTT colorimetric assay. The settings on record: CCRF S-180, 48 h. The method in brief: as §1

The structures appear in SMILES notation. A value given as a limit tells only on which side of the number the result lay.

With `C/C=C(/C)C(=O)OC1CC[C@@H]2CC(=O)C(C(C)C(=O)OC)=C[C@]2(C)C1C(=O)OC` (stereo not given in full), the IC50 in assay [1], in assay [2] and in assay [3] was above 100 µM each time.

As to `CO[C@]12C[C@H]3CCC=C4C(=O)O[C@@H](C1=C(C)C(=O)O2)[C@]43C`, the half-maximal inhibitory concentration (IC50) is above 100 µM in assay [1], 12.7 µM in assay [2] and 73.1 µM in assay [3].

In the case of `CCO[C@]12C[C@H]3CCC=C4C(=O)O[C@@H](C1=C(C)C(=O)O2)[C@]43C`, the IC50 in assay [1] was found to be 53.9 µM; in assay [2] it was 40.5 µM; in assay [3], 36.6 µM.

Turning to `COC(=O)C1=CCC[C@@H]2CC(C(C)=O)=C[C@]12C`, the figures for the IC50 in assay [1], in assay [2] and in assay [3] were 35.4 µM, 46.5 µM and 19.9 µM, respectively.

In the case of `CC1=C2[C@@H]3OC(=O)C4=CCC[C@H](C[C@]2(O)OC1=O)[C@@]43C`, the IC50 in assay [1], in assay [2] and in assay [3] was above 100 µM in each case.
